From the M2OR odorant receptor database come the findings set out here.

What all share (details): stereoisomer not certain
The target in one test is T1, UniProt L7N210.
T1 sequence (whole entry): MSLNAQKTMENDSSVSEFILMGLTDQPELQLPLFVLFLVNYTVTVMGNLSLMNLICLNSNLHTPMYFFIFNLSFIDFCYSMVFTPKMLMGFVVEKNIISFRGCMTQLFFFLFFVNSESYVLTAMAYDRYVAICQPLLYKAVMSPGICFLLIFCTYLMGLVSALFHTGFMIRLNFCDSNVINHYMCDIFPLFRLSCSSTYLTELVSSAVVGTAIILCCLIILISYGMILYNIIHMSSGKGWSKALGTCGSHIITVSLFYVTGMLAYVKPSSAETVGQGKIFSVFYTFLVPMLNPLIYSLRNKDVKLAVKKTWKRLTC
The essentials: (§1)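 Each entry records the cell line, G-protein, co-transfected protein and tags used. Methods varied with the source, often transient luciferase assays in mammalian cell lines. A receptor–molecule pair is called responsive (active) if the original authors judged its signal statistically different from baseline and non-responsive (inactive) otherwise.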

The target of the next test is T2, UniProt Q7TQV4.
T2 sequence (whole entry): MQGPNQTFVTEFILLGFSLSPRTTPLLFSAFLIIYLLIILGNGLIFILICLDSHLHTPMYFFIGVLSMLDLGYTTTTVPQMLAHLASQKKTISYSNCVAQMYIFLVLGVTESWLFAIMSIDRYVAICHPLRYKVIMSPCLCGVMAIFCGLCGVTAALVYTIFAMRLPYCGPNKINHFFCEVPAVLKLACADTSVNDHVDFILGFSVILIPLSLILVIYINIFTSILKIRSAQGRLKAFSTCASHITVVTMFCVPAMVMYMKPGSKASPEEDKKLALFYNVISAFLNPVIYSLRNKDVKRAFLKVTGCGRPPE
The essentials:
as §1

A further test addresses T3, UniProt Q7TR71.
T3 sequence (whole entry): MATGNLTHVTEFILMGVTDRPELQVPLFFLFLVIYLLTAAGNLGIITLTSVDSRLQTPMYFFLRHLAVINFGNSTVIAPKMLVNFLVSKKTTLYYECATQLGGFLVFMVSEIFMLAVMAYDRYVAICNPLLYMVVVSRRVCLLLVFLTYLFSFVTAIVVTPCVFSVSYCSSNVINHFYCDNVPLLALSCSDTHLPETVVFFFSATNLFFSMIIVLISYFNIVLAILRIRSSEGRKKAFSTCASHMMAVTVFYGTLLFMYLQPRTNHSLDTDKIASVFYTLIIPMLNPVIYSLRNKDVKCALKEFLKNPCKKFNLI
The essentials:
as §1

A further test addresses T4, UniProt Q7TRA3.
T4 sequence (whole entry): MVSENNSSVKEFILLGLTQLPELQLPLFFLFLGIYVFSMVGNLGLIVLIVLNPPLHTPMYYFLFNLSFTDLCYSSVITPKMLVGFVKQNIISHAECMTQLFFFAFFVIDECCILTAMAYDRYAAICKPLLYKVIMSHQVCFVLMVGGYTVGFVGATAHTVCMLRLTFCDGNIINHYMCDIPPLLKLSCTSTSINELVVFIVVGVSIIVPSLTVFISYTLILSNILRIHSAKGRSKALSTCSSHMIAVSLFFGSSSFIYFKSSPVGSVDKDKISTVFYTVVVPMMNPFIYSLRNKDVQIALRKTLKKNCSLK
The essentials: as §1

Another test deals with T5, UniProt Q7TRE4.
T5 sequence (whole entry): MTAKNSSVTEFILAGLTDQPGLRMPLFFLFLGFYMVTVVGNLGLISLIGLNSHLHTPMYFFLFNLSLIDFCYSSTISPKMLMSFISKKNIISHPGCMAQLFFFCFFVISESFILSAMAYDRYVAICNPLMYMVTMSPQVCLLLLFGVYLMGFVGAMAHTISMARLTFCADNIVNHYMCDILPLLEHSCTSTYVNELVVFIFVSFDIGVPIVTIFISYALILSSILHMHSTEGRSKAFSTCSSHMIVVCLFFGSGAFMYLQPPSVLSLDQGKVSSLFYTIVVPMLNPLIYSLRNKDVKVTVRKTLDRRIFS
The essentials: as §1

For a further test, the target named is T6, UniProt Q3KPB0.
T6 sequence (whole entry): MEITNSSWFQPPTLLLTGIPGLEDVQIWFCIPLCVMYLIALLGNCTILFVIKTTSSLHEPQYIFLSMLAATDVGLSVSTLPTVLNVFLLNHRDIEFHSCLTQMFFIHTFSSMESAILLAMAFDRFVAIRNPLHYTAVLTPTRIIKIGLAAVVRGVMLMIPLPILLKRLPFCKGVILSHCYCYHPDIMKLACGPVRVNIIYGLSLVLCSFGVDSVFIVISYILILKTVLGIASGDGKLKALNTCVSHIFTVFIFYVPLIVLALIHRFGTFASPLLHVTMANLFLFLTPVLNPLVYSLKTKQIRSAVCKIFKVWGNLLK
The essentials: as §1

For the next test, the target named is T7, UniProt Q3U0P3.
T7 sequence (whole entry): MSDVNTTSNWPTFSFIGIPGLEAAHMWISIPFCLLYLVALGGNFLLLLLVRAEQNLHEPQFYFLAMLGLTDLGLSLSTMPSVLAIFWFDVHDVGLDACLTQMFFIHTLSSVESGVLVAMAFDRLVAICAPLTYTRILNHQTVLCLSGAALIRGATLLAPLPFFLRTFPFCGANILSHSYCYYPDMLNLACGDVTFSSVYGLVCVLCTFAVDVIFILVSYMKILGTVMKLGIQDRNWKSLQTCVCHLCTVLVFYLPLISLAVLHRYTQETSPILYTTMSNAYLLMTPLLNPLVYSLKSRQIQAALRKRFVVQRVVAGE
The essentials: as §1

The target of the next test is T8, UniProt Q7TQU8.
T8 sequence (whole entry): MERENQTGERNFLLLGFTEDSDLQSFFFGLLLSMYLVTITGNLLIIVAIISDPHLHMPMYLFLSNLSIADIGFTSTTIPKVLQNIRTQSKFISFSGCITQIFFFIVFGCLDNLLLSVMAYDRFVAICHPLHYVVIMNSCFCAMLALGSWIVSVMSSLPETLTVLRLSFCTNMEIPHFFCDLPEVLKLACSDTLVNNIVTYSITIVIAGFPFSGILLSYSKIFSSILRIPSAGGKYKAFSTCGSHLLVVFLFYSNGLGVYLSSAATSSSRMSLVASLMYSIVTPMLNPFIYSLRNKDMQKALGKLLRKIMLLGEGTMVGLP
The essentials:
as §1

A further test addresses T9, UniProt Q7TR79.
T9 sequence (whole entry): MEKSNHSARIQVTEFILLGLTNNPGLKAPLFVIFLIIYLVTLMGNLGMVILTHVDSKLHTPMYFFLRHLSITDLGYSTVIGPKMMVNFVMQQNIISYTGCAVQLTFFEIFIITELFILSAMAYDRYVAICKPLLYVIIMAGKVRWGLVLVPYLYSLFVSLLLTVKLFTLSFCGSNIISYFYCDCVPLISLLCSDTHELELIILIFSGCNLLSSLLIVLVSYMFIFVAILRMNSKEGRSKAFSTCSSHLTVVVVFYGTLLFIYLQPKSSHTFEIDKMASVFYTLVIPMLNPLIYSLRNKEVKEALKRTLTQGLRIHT
The essentials: as §1

Another test deals with UniProt Q7TRM0. The essentials:
as §1

Chain of UniProt Q7TRM0 (Q7TRM0 as listed by the source): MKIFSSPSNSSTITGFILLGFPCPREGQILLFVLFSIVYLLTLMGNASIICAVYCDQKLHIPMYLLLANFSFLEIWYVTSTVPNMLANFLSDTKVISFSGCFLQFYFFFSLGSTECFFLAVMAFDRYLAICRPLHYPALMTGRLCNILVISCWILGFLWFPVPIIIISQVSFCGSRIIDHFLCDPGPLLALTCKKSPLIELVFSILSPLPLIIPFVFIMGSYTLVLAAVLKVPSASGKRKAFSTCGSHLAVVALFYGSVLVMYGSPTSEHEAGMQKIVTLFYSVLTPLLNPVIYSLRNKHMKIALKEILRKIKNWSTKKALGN

In the case of `CCC1CCC(=O)O1` (centres undefined), the “odorant receptor agonist call” value with UniProt L7N210, in the test with UniProt Q7TRA3 and with UniProt Q7TRE4 was “inactive” in each case. In addition, the “odorant receptor agonist call” value in the test with UniProt Q7TQV4 and with UniProt Q7TR71 was “active” throughout.

Regarding `CC(C=O)Cc1ccc2c(c1)OCO2` (centres undefined), in the test with UniProt L7N210, the “odorant receptor agonist call” value was “active”. Further, the “odorant receptor agonist call” value with UniProt Q3KPB0, in the test with UniProt Q3U0P3, with UniProt Q7TQU8 and in the test with UniProt Q7TR79 was “inactive” throughout.

Consider `Oc1ccccc1Br`, for which the “odorant receptor agonist call” value with UniProt L7N210, in the test with UniProt Q3KPB0, with UniProt Q3U0P3, in the test with UniProt Q7TQU8 and with UniProt Q7TR79 was “inactive” in each case.

For `OCc1ccc2c(c1)OCO2`, the “odorant receptor agonist call” value with UniProt L7N210, in the test with UniProt Q3KPB0, in the test with UniProt Q3U0P3, in the test with UniProt Q7TQU8 and in the test with UniProt Q7TR79 was “inactive” throughout.

In the case of `C=C(C)C1CC=C(C=O)CC1` (centres undefined), the “odorant receptor agonist call” value with UniProt L7N210 is “active”. The “odorant receptor agonist call” value in the test with UniProt Q3KPB0, in the test with UniProt Q3U0P3, with UniProt Q7TQU8 and in the test with UniProt Q7TR79 was “inactive” each time.

With `O=Cc1ccc2c(c1)OCO2`, in the test with UniProt L7N210, the “odorant receptor agonist call” value is “active”. For the same molecule, the “odorant receptor agonist call” value in the test with UniProt Q3KPB0, with UniProt Q3U0P3, with UniProt Q7TQU8 and in the test with UniProt Q7TR79 was “inactive” each time.

For the molecule `C=CCOC(=O)Cc1ccccc1`, the “odorant receptor agonist call” value with UniProt L7N210, in the test with UniProt Q3KPB0, in the test with UniProt Q3U0P3, in the test with UniProt Q7TQU8, with UniProt Q7TQV4 and in the test with UniProt Q7TR71 was “inactive” throughout. For the same molecule, the “odorant receptor agonist call” value in the test with UniProt Q7TR79, with UniProt Q7TRA3 and with UniProt Q7TRE4 was “inactive” each time.

For the molecule `CSSC`, the “odorant receptor agonist call” value with UniProt L7N210, in the test with UniProt Q3KPB0, in the test with UniProt Q3U0P3, with UniProt Q7TQU8 and with UniProt Q7TR79 was “inactive” throughout.

For `O=C(O)CCCCCCCBr`, in the test with UniProt Q7TRM0, the “odorant receptor agonist call” value was “inactive”.

Take `O=CC=Cc1ccccc1`: the “odorant receptor agonist call” value with UniProt L7N210, with UniProt Q3KPB0, in the test with UniProt Q3U0P3, with UniProt Q7TQU8 and in the test with UniProt Q7TR79 was “inactive” each time.

For `CCCCCCC(Br)C(=O)O` (centres undefined), the “odorant receptor agonist call” value with UniProt L7N210, with UniProt Q3KPB0, with UniProt Q3U0P3, in the test with UniProt Q7TQU8 and with UniProt Q7TR79 was “inactive” in each case.

For the molecule `O=c1cc(O)c2ccccc2o1`, the “odorant receptor agonist call” value with UniProt L7N210, with UniProt Q3KPB0, in the test with UniProt Q3U0P3, in the test with UniProt Q7TQU8, with UniProt Q7TQV4 and with UniProt Q7TR71 was “inactive” in each case. Moreover, the “odorant receptor agonist call” value with UniProt Q7TR79, with UniProt Q7TRA3 and with UniProt Q7TRE4 was “inactive” throughout.

As for `Cc1ccc(OC(=O)Cc2ccccc2)cc1`, the “odorant receptor agonist call” value in the test with UniProt L7N210, with UniProt Q3KPB0, with UniProt Q3U0P3, with UniProt Q7TQU8 and with UniProt Q7TR79 was “inactive” each time.

With `CCCCC(Br)C(=O)O` (centres undefined), the “odorant receptor agonist call” value with UniProt L7N210 was “active”. For the same molecule, the “odorant receptor agonist call” value with UniProt Q3KPB0, with UniProt Q3U0P3, with UniProt Q7TQU8 and in the test with UniProt Q7TR79 was “inactive” throughout.

As to `C=CCc1ccccc1`, the “odorant receptor agonist call” value with UniProt L7N210, in the test with UniProt Q7TQV4, in the test with UniProt Q7TR71, with UniProt Q7TRA3 and with UniProt Q7TRE4 was “inactive” each time.

Regarding `O=Cc1ccccc1`, the “odorant receptor agonist call” value in the test with UniProt L7N210, with UniProt Q3KPB0, in the test with UniProt Q3U0P3, in the test with UniProt Q7TQU8 and in the test with UniProt Q7TR79 was “inactive” in each case.

For the molecule `COc1ccc(C=O)cc1`, the “odorant receptor agonist call” value with UniProt L7N210 is “active”. The “odorant receptor agonist call” value with UniProt Q3KPB0, in the test with UniProt Q3U0P3, with UniProt Q7TQU8 and with UniProt Q7TR79 was “inactive” throughout.
